The values below come from PMC3328401 (Journal of Medicinal Chemistry, 2012).

One data set relates to OVCAR-3 cells. Briefly: Subcellular distribution of 125I-labeled reagents. It counts as cell-based, human. To be noted: for ^125I in cytoplasm, 24 hours / ^125I in nucleus, 24 hours: 1 h incubation then 24 h in fresh nonradioactive medium; for ^125I in cytoplasm, 1 hour / ^125I in nucleus, 1 hour: 1 h incubation, 55.5 kBq/mL. The method, boiled down: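 OVCAR-3 cells were kept in RPMI-1640 with insulin, 2 mM L-glutamine and 20% FBS and expanded as intraperitoneal xenografts in athymic nude mice. Cells in six T150 flasks attached overnight, then were exposed 1 h to ¹²⁵I compound (55.5 kBq/mL). Three flasks were processed immediately and three after 24 h in fresh medium. Cells were trypsinized, counted, fractionated into nuclear/cytoplasmic compartments and gamma-counted.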

Data set [1] can be described thus: Chemical hydrolysis of cycloSal phosphate triesters in phosphate buffer. It counts as physicochemical. The settings on record: phosphate buffer 50 mM, pH 7.3, 37°C, ~15% acetonitrile.

SMILES strings stand for the structures. A value given as a limit tells only on which side of the number the result lay.

Turning to `O=c1[nH]c(=O)n([C@H]2C[C@H](O)[C@@H](COP3(=O)OCc4ccccc4O3)O2)cc1[125I]` (stereo partly shown) [6b, 5-[^125I]-Iodo-5′-O-cycloSaligenyl-2′-deoxyuridine Monophosphate], in the data set with OVCAR-3 cells, the “^125I in cytoplasm, 24 hours” value is 7.3 (1.0) cpm/10^3 cells (std dev); the “^125I in nucleus, 24 hours” value was 39.4 (5.8) cpm/10^3 cells (std dev); the “^125I in cytoplasm, 1 hour” value is reported as 20.2 (3.2) cpm/10^3 cells (std dev); the “^125I in nucleus, 1 hour” value is 5.7 (1.6) cpm/10^3 cells (std dev).
The matching figures for `Cc1cccc2c1OP(=O)(OC[C@H]1O[C@@H](n3cc([125I])c(=O)[nH]c3=O)C[C@@H]1O)OC2` (stereo partly shown) [7b, 5-[^125I]-Iodo-5′-O-cyclo(3-methylSaligenyl)-2′-deoxyuridine Monophosphate]: 1.6 (0.5) cpm/10^3 cells (std dev), 25.9 (7.1) cpm/10^3 cells (std dev), 11.7 (1.7) cpm/10^3 cells (std dev) and 4.5 (1.0) cpm/10^3 cells (std dev).
With `CC(C)(C)c1cc(C(C)(C)C)c2c(c1F)COP(=O)(OC[C@H]1O[C@@H](n3cc(I)c(=O)[nH]c3=O)C[C@@H]1O)O2` (stereo partly shown) [8-fast, 5-Iodo-5′-O-[cyclo-3,5-di-(tert-butyl)-6-fluoroSaligenyl]-2′-deoxyuridine Monophosphate], in data set [1], the “k (rate of hydrolysis)” value is 0.000241 min⁻¹.
On to `CC(C)(C)c1cc(C(C)(C)C)c2c(c1F)COP(=O)(OC[C@H]1O[C@@H](n3cc(I)c(=O)[nH]c3=O)C[C@@H]1O)O2` (stereo partly shown) [8-slow, 5-Iodo-5′-O-[cyclo-3,5-di-(tert-butyl)-6-fluoroSaligenyl]-2′-deoxyuridine Monophosphate], for which, in data set [1], the “k (rate of hydrolysis)” value stood at 0.000188 min⁻¹.
In the case of `CC(C)(C)c1cc(C(C)(C)C)c2c(c1F)COP(=O)(OC[C@H]1O[C@@H](n3cc([125I])c(=O)[nH]c3=O)C[C@@H]1O)O2` (stereo partly shown) [8b, 5-[^125I]-Iodo-5′-O-[cyclo-3,5-di-(tert-butyl)-6-fluoroSaligenyl]-2′-deoxyuridine Monophosphate], in the data set on OVCAR-3 cells, the “^125I in cytoplasm, 24 hours” value is on record as 3.2 (0.01) cpm/10^3 cells (std dev); the “^125I in nucleus, 24 hours” value is on record as 92.2 (5.0) cpm/10^3 cells (std dev); the “^125I in cytoplasm, 1 hour” value was 88.3 (5.4) cpm/10^3 cells (std dev); the “^125I in nucleus, 1 hour” value is 7.9 (0.4) cpm/10^3 cells (std dev). Further, in the data set with OVCAR-3 cells (OVCAR-3, 24 h), the “retained radioactivity, more than 6b” value is on record as > 230% and the “retained radioactivity, more than 7b” value was ~ 360%.
On to `O=c1[nH]c(=O)n([C@H]2C[C@H](OP3(=O)OCc4ccccc4O3)[C@@H](COP3(=O)OCc4ccccc4O3)O2)cc1[125I]` (stereo partly shown) [9b], for which, in the data set on OVCAR-3 cells, the “^125I in cytoplasm, 24 hours” value is listed as 37.3 (10.0) cpm/10^3 cells (std dev); the “^125I in nucleus, 24 hours” value was 18.1 (3.9) cpm/10^3 cells (std dev); the “^125I in cytoplasm, 1 hour” value is recorded as 97.6 (10.0) cpm/10^3 cells (std dev); the “^125I in nucleus, 1 hour” value is 6.4 (0.5) cpm/10^3 cells (std dev).
Take `Cc1cccc2c1OP(=O)(OC[C@H]1O[C@@H](n3cc([125I])c(=O)[nH]c3=O)C[C@@H]1OP1(=O)OCc3cccc(C)c3O1)OC2` (stereo partly shown) [10b]: in the data set with OVCAR-3 cells, the “^125I in cytoplasm, 24 hours” value is listed as 13.4 (3.3) cpm/10^3 cells (std dev); the “^125I in nucleus, 24 hours” value is 24.5 (5.4) cpm/10^3 cells (std dev); the “^125I in cytoplasm, 1 hour” value is listed as 97.1 (14.6) cpm/10^3 cells (std dev); the “^125I in nucleus, 1 hour” value is reported as 6.0 (0.9) cpm/10^3 cells (std dev).
As for `O=c1[nH]c(=O)n([C@H]2C[C@H](OP3(=O)OCc4ccccc4O3)[C@@H](CO)O2)cc1I` (stereo partly shown) [12-fast, 5-Iodo-3′-O-cycloSaligenyl-2′-deoxyuridine Monophosphate], the “k (rate of hydrolysis)” value in data set [1] was determined as 0.00205 min⁻¹.
On the same count and under the same terms, for `O=c1[nH]c(=O)n([C@H]2C[C@H](OP3(=O)OCc4ccccc4O3)[C@@H](CO)O2)cc1I` (stereo partly shown) [12-slow, 5-Iodo-3′-O-cycloSaligenyl-2′-deoxyuridine Monophosphate] the value was 0.00164 min⁻¹.
For the compound `O=c1[nH]c(=O)n([C@H]2C[C@H](OP3(=O)OCc4ccccc4O3)[C@@H](CO)O2)cc1[125I]` (stereo partly shown) [12b, 5-[^125I]-Iodo-3′-O-cycloSaligenyl-2′-deoxyuridine Monophosphate], in the data set on OVCAR-3 cells, the “^125I in cytoplasm, 24 hours” value was 2.7 (0.3) cpm/10^3 cells (std dev); the “^125I in nucleus, 24 hours” value was 30.2 (5.3) cpm/10^3 cells (std dev); the “^125I in cytoplasm, 1 hour” value is listed as 7.2 (0.7) cpm/10^3 cells (std dev); the “^125I in nucleus, 1 hour” value is given as 2.1 (0.2) cpm/10^3 cells (std dev).
Consider `Cc1cccc2c1OP(=O)(O[C@H]1C[C@H](n3cc(I)c(=O)[nH]c3=O)O[C@@H]1CO)OC2` (stereo partly shown) [13-fast, 5 - Iodo-3′-O-cyclo(3-methylSaligenyl)-2′-deoxyuridine Monophosphate], for which the “k (rate of hydrolysis)” value in data set [1] amounted to 0.000946 min⁻¹.
On to `Cc1cccc2c1OP(=O)(O[C@H]1C[C@H](n3cc(I)c(=O)[nH]c3=O)O[C@@H]1CO)OC2` (stereo partly shown) [13-slow, 5 - Iodo-3′-O-cyclo(3-methylSaligenyl)-2′-deoxyuridine Monophosphate], for which the “k (rate of hydrolysis)” value in data set [1] is 0.000813 min⁻¹.
On to `Cc1cccc2c1OP(=O)(O[C@H]1C[C@H](n3cc([125I])c(=O)[nH]c3=O)O[C@@H]1CO)OC2` (stereo partly shown) [13b, 5-[^125I]-Iodo-3′-O-cyclo(3-methylSaligenyl)-2′-deoxyuridine Monophosphate], for which, in the data set with OVCAR-3 cells, the “^125I in cytoplasm, 24 hours” value is given as 1.4 (0.3) cpm/10^3 cells (std dev); the “^125I in nucleus, 24 hours” value is recorded as 15.7 (2.2) cpm/10^3 cells (std dev); the “^125I in cytoplasm, 1 hour” value is 6.2 (0.6) cpm/10^3 cells (std dev); the “^125I in nucleus, 1 hour” value is on record as 2.0 (0.2) cpm/10^3 cells (std dev).
`CC(C)(C)c1cc(C(C)(C)C)c2c(c1F)COP(=O)(O[C@H]1C[C@H](n3cc(I)c(=O)[nH]c3=O)O[C@@H]1CO)O2` (stereo partly shown) [14-fast, 5-Iodo-3′-O-[cyclo-3,5-di-(tert-butyl)-6-fluoroSaligenyl]-2′-deoxyuridine Monophosphate]: the “k (rate of hydrolysis)” value in data set [1] was found to be 0.000766 min⁻¹.
For the compound `CC(C)(C)c1cc(C(C)(C)C)c2c(c1F)COP(=O)(O[C@H]1C[C@H](n3cc(I)c(=O)[nH]c3=O)O[C@@H]1CO)O2` (stereo partly shown) [14-slow, 5-Iodo-3′-O-[cyclo-3,5-di-(tert-butyl)-6-fluoroSaligenyl]-2′-deoxyuridine Monophosphate], the “k (rate of hydrolysis)” value in data set [1] amounted to 0.000667 min⁻¹.
For `CC(C)(C)c1cc(C(C)(C)C)c2c(c1F)COP(=O)(O[C@H]1C[C@H](n3cc([125I])c(=O)[nH]c3=O)O[C@@H]1CO)O2` (stereo partly shown) [14b, 5-[^125I]-Iodo-3′-O-(cyclo-3,5-di-(tert-butyl)-6-fluoroSaligenyl)-2′-deoxyuridine Monophosphate], in the data set on OVCAR-3 cells, the “^125I in cytoplasm, 24 hours” value is reported as 2.7 (0.4) cpm/10^3 cells (std dev); the “^125I in nucleus, 24 hours” value is 66.7 (8.4) cpm/10^3 cells (std dev); the “^125I in cytoplasm, 1 hour” value is on record as 62.5 (4.3) cpm/10^3 cells (std dev); the “^125I in nucleus, 1 hour” value is given as 4.3 (0.3) cpm/10^3 cells (std dev).
Turning to `CC(C)(C)c1cc(C(C)(C)C)c2c(c1F)COP(=O)(OC[C@H]1O[C@@H](n3cc(I)c(=O)[nH]c3=O)C[C@@H]1F)O2` (stereo partly shown) [24-fast, 5-Iodo-5′-O-[cyclo-3,5-Di-(tert-butyl)-6-fluoroSaligenyl]-3′-fluoro-2′,3′-dideoxyuridine Monophosphate], the “k (rate of hydrolysis)” value in data set [1] is 0.000292 min⁻¹.
